Reference: publication PMC6664420 (Drug Design, Development and Therapy, 2019)

Columns and labels:
[1] = test system: hERG current; settings: preclinical study; ref Investigator's brochure, unpublished data; cited from earlier work
[2] = test system: Streptococcus pneumonia; settings: ref Investigator's brochure, unpublished data; cited from earlier work
[3] = Safety and tolerability after a single oral dose in healthy volunteers; format: in vivo, human
Method in brief: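 Single-dose, double-blind, placebo-controlled (8:2 active:placebo) escalation in healthy men; tolerability through 48 h post-dose decided escalation. Monitoring covered AEs, physical exam, vital signs, 12-lead ECG, clinical laboratory tests, protein electrophoresis, and continuous pulse oximetry for 4 h post-dose. QTcmax and ΔQTcmax per dose group were compared with placebo by ANOVA and Dunnett's test, P<0.05.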

[4] = mice model; no method or reference given; cited from earlier work
[5] = Pharmacokinetics after a single oral dose in healthy volunteers; format: in vivo, human
Method in brief: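 Healthy men aged 20–50 y received a double-blind single oral dose of test compound mesylate (40–1280 mg) fasted; at 640 mg, dosing was repeated fed in period 2. Plasma was sampled from predose to 48 h, and urine was collected over 0–6, 6–12, 12–24 and 24–48 h. Analysis was UPLC-MS/MS, positive mode. Non-compartmental: linear-up/log-down AUC0-t. Dose proportionality used 95% CI of log-log slope. Food effect used a mixed-model GMR with 90% CI.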

[6] = rats; ref Investigator's brochure, unpublished data; cited from earlier work
[7] = no method or reference given; cited from earlier work
[8] = test system: Gram-negative pathogens; settings: ref Investigator's brochure, unpublished data; cited from earlier work
[9] = cited from earlier work
[10] = all groups, total includes 1 placebo case per Table 2

In the case of `CC(C)(C)[C@H](NC(=O)[C@H](CC1CCCC1)CN(O)C=O)C(=O)N1CCC(NCc2cc(F)c(F)cc2F)CC1` [IDP-73152], the “inhibition of the hERG current” value [1] is given as “concentration-dependent inhibition”, the “PK/PD dependence of the antibiotic effect” value [2] is given as “AUC-dependent” and the “Incidence of drug-related AE: Diarrhoea” value ([3]; 160 mg, N=8) is given as 1. The “Incidence of drug-related AE: Nausea” value ([3]; 160 mg, N=8) was 1, the “Incidence of drug-related AE: Abdominal pain” value ([3]; 320 mg, N=8) was 1 and the “Incidence of drug-related AE: Epigastric discomfort” value ([3]; 320 mg, N=8) was 1. The “Incidence of drug-related AE: Abdominal discomfort” value ([3]; 640 mg, fasted state, N=8) was 1, the “Incidence of drug-related AE: Headache” value ([3]; 1280 mg, N=8) was 1 and the “Incidence of drug-related AE: Nausea” value ([3]; 1280 mg, N=8) was 4. The “severity of AEs” value ([3]; all dose groups) was “mild severity and not serious”, the “drug-related headache, total” value [3, 10] was 2 cases and the “drug-related nausea, total” value [3, 10] was 6 cases. For the same compound, the tolerability ([3]; single oral dose of up to 1280 mg) was “well tolerated”, the mean tmax [4] was 30 min and the terminal half-life [4] was 63 min. For the same compound, the volume of distribution [4] was 1.71 L/kg, the “effect of food on terminal half-life” value ([5]; 640 mg, fed vs fasted, P=0.779) was “not affected by food intake” and the “GMR (with 90% CI) of AUC0-t, fed vs fasted” value ([5]; 640 mg, high-fat meal) was 0.862 (0.811–0.917). The “GMR (with 90% CI) of Cmax, fed vs fasted” value ([5]; 640 mg, high-fat meal) was 0.638 (0.563–0.723), the “decrease of Cmax by food” value ([5]; 640 mg, high-fat meal, fed vs fasted) was 36.2% and the “decrease of Cmax by food” value ([5]; 640 mg, high-fat meal, fed vs fasted, listed as IDP-73152 mesylate) was 36%. For the same compound, the “dose proportionality of AUC0-t” value ([5]; all dose ranges (40–1280 mg)) was “more than dose-proportional”, the “dose proportionality of AUC0-t” value ([5]; range of 40–320 mg) was “dose-proportional” and the “plasma level relative to MIC” value ([5]; single dose of 1280 mg, 12 hrs post-dose) was “above MIC level”. For the same compound, the “distribution coefficient of the liver” value [6] was “approximately 6.0”, the “distribution coefficient of the lung” value [6] was roughly 3.5 and the “bound to plasma protein” value [7] was 95.4%. For the same compound, the “MIC against Gram-negative pathogens” value [8] was “unfavorable MIC value” and the “in vitro antimicrobial activity, minimal inhibitory concentration (MIC)” value [9] was “comparable to that of linezolid and vancomycin”.
